# Measured values gathered from unrelated publications.
# Compare with care: the assays were run in different laboratories.
# RIPK2: Receptor-interacting serine/threonine-protein kinase 2 (RIPK2, Homo sapiens, UniProt O43353)
# SCN1A: Sodium channel protein type 1 subunit alpha (SCN1A, Homo sapiens, UniProt P35498)
# CDK5 with p25: Cyclin-dependent kinase 5, with p25 (CDK5, Homo sapiens, UniProt Q00535)
Compound,target,observed,mode,method,tested at,quantity,result
C=CC(=O)N1CCC(COCC(=O)N2CCN(c3nc(-c4cnc(N)nc4C(F)F)nc(N4CCOC[C@@H]4C)n3)CC2)CC1,RIPK2,binding,,competition with immobilised ligand,1 µM,remaining binding,95%
CC(C)NCC(O)COc1cccc2ccccc12 (stereo not drawn),SCN1A,ion current,inhibitor,patch clamp,3 µM,inhibition,2.62%
COc1cc(-c2cncc3c2CN(C)Cc2cc(N4CCNCC4)ccc2-3)cc(OC)c1OC,CDK5 with p25,enzyme activity,inhibitor,,1 µM,remaining activity,109%
CNc1ncc2c(/C=C/C(=O)N3CCC(OC)CC3)nn(Cc3cccc(C(F)(F)F)c3)c2n1,RIPK2,enzyme activity,inhibitor,radiometric,1 µM,remaining activity,87%
Cc1nnc(SCC2=C(C(=O)O)N3C(=O)[C@@H](NC(=O)Cn4cnnn4)[C@H]3SC2)s1,SCN1A,ion current,inhibitor,patch clamp,10 µM,inhibition,4.84%
Cc1cc([C@@H](C)Nc2ccccc2C(=O)O)c2nc(N3CCC(F)(F)CC3)c(C#N)c(=O)n2c1,"Focal adhesion kinase 1 (PTK2, Homo sapiens, UniProt Q05397)",binding,,competition with immobilised ligand,10 µM,remaining binding,100%
CCCN1C[C@H](CSC)C[C@@H]2c3cccc4[nH]cc(c34)C[C@H]21,SCN1A,ion current,inhibitor,patch clamp,30 µM,inhibition,89.1%
CC(=O)c1c(C)c2cnc(Nc3ccc(N4CCNCC4)cn3)nc2n(C2CCCC2)c1=O,CDK5 with p25,enzyme activity,inhibitor,ADP detection,1 µM,activity vs control,97%
C[C@H]1O[C@H](O[C@H]2[C@H](O)[C@@H](O)[C@@H](O[C@H]3[C@H](O)[C@@H](O)C(O)O[C@@H]3CO)O[C@@H]2CO)[C@H](O)[C@@H](O)[C@@H]1N[C@H]1C=C(CO)[C@@H](O)[C@H](O)[C@H]1O (stereo partly drawn),"Alpha-glucosidase MAL12 (MAL12, Saccharomyces cerevisiae S288c, UniProt P53341)",enzyme activity,inhibitor,absorbance,2000 µg/mL,inhibition,91.2%
